Shown are actives, neighbours in structure and some others; about 4.5% of the full set was active somewhere.
TAAR1 antagonist: human TAAR1 antagonism. CHO RD-HGA16 TAAR1, Fluo-8 calcium fluorescence, antagonist. inhibition, % at 3 µM. hit rate 1.5% among 360,000. AID 624466;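 active means inhibition above a per-plate cutoff, the mean inhibition of test compounds on that plate plus 3 SD, cut at about 49% in these data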;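 further: 0% = DMSO plus EC80 beta-PEA response and 100% = DMSO alone without agonist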
Target sequence (Q96RJ0 whole entry, looked up): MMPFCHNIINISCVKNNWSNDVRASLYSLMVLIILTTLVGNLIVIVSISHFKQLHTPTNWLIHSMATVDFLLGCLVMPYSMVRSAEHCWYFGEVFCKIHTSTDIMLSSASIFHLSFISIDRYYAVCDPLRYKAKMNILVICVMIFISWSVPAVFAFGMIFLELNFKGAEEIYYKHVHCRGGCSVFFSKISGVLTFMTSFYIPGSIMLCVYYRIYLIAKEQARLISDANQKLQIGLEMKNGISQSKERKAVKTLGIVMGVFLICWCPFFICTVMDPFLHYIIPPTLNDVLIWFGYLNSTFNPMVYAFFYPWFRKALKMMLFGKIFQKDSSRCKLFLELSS
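System: CHO RD-HGA16 cells bearing hTAAR1. Reagent: EC80 β-phenethylamine stimulus. Schedule: seeding 17-24 h prior, 75-min 37 °C, 30-min RT dye loading. Signal: Fluo-8 intracellular calcium dye fluorescence, real-time kinetic reads. Read-out: % inhibition from peak post-agonist over basal fluorescence ratio. Benchmarks: vehicle wells and EC80 agonist wells. Replicates: n of 1.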
OX1R antag-1: human HCRTR1 antagonism; hit rate 0.43% among 330,000; inhibition, % at 5 µM; O43613; CHO/OX1R cells, Fluo-8 calcium fluorescence, orexin A;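 active means inhibition above its plate's threshold, mean inhibition of all tested compounds on the plate plus 3 SD, cut at about 37% in these data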;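 further: 0% = orexin A challenge wells and 100% = SB-334867-A antagonist wells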
OX1R antag-2: OX1R (human) antagonism | O43613 | OX1R-expressing cells, FRET antagonist read-out | inhibition, % at 6.6 µM | hit rate 1.8% among 330,000; in the data active means inhibition mostly above about 38%, no sharp cut-off; inactive means mostly below about 40%;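 further: 0% = agonist challenge alone and 100% = reference antagonist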
CHO parental Ca: signal in parental CHO cells, OX1R antagonist counter-screen; parental CHO-K1, ATP-induced calcium, Fluo-8 fluorescence; inhibition, % at 5.6 µM; hit rate 0.63% among 330,000; AID 463079;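 active means inhibition above that plate's mean sample inhibition plus 3 SD, cut at about 26% in these data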;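 further: 0% = ATP-challenged DMSO wells and 100% = DMSO wells without ATP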
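Material – parental CHO cells · Reagent – ATP stimulus · Compound – single nominal dose of 5.6 µM per compound · Detection – Fluo-8 fluorescence · Read-out basis – percent inhibition of calcium signal · Controls – ATP-challenged DMSO wells low, unchallenged DMSO wells high · Repeats – no replicates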
TAAR1 ag: agonists of human TAAR1 | Q96RJ0 | CHO RD-HGA16 TAAR1, Fluo-8 calcium fluorescence; vehicle wells 0%, saturating PEA agonist 100% | activation, % at 3 µM | hit rate 0.99% among 360,000;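 active means activation above the mean activation of all test compounds in the run plus 3 SD, cut at about 38% in these data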
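Test system: RD-HGA16 (CHO) cells co-expressing Gα16 and hTAAR1 | Doses: Single dose, 3 µM | Schedule: 17-24 h seeding, 75 min 37 °C dye, 30 min RT | Evaluation: % activation from peak over basal fluorescence ratio, DMSO-to-PEA scaled | Technique: Kinetic Fluo-8 calcium fluorescence | Benchmarks: Low control DMSO, high control PEA (EC100)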
GPR7 antagonist: blocks human GPR7 receptor signaling. GPR7-expressing cells, fluorescence antagonist assay. hit rate 1.1% among 290,000. inhibition, % at 4.4 µM. P48145; in the data active means inhibition above about 16%, passing the limit was not always enough;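 further: cells stimulated with the agonist NPW; 0% = agonist with vehicle and 100% = vehicle without agonist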
Target sequence (P48145 whole entry, looked up): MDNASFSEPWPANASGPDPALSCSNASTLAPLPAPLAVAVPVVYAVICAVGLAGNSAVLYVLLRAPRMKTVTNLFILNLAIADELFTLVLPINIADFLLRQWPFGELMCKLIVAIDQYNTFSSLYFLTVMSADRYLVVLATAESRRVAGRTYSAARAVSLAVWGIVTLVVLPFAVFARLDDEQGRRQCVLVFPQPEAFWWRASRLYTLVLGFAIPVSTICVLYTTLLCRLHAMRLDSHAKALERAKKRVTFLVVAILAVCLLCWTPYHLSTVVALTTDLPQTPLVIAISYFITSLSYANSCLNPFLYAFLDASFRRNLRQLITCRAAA
OX1R Fluo8 conf: confirmation of human orexin 1 receptor antagonists; shares compounds with OX1R antag-1; inhibition, % at 5 µM; CHO/OX1R cells, orexin A calcium Fluo-8 fluorescence; hit rate 38% among 1,100; in the data active means inhibition above about 29%;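 further: 0% = agonist challenge alone and 100% = reference antagonist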
CHO Ca counter: counter-screen for OX1R antagonists: effect in parental CHO cells; AID 492965; hit rate 9.3% among 1,100; parental CHO-K1, ATP-induced calcium, Fluo-8 fluorescence; inhibition, % at 5.6 µM; shares compounds with OX1R antag-1;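 active means inhibition above a per-plate limit, the mean inhibition of that plate's test compounds plus 3 SD, cut at about 25% in these data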;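 further: 0% = ATP challenge with DMSO and 100% = DMSO without ATP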
OX1R HTRF conf: OX1R (human) antagonism, HTRF confirmed | shares compounds with OX1R antag-2 | hit rate 49% among 1,800 | AID 492964 | OX1R-expressing cells, HTRF antagonist assay | inhibition, % at 6.6 µM; in the data active means inhibition above about 55%;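 further: CHO cells expressing OX1R stimulated with orexin A at about EC80; 0% = agonist challenge alone and 100% = reference antagonist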
CHO-K1 HTRF cnt: counter-screen: parental CHO-K1 HTRF response | shares compounds with OX1R antag-2 | parental CHO-K1 cells, HTRF counterscreen | inhibition, % at 6.6 µM | hit rate 48% among 1,800 | AID 493232; in the data active means inhibition above about 17%;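 further: 0% = agonist challenge with vehicle and 100% = vehicle alone without agonist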
* marks the source's active call; other numbers are inactive results; x = no result shown.

SMILES | TAAR1 antagonist | OX1R antag-1 | OX1R antag-2 | CHO parental Ca | TAAR1 ag | GPR7 antagonist | OX1R Fluo8 conf | CHO Ca counter | others
CCCCCCCCCCCCCC(=O)NO | -12 | x | x | x | 2 | x | x | x
Fc1ccc2nc3[nH]c4ccccc4c3nc2c1 | -10 | 36 | 98* | 7 | 7 | -6 | 10 | -3 | OX1R HTRF conf=64*;CHO-K1 HTRF cnt=2
Cc1ccc(C(C)C)c(OCc2ccc(C(=O)N/N=C/c3ccc(O)c(O)c3)cc2)c1 | 32 | -2 | 12 | 2 | 10 | -7 | x | x
COc1ccc(/C=c2\sc3nc(-c4ccccc4OC)nn3c2=O)c(OC)c1 | 5 | 43* | 16 | -2 | 13 | -11 | 90* | 18
Fc1cccc(Nc2nc3ccccc3n3cnnc23)c1 | -3 | 36 | 53* | 0 | -1 | -4 | 37* | 0 | OX1R HTRF conf=86*;CHO-K1 HTRF cnt=6
Cc1ccc(N(C)S(=O)(=O)c2cccc(C(=O)NCC(c3cccs3)N3CCOCC3)c2)cc1 (stereo unspecified) | 6 | 47* | 78* | -31 | 0 | x | 38* | -17 | OX1R HTRF conf=94*;CHO-K1 HTRF cnt=3
Fc1ccc2c(c1)Sc1ccc(Cl)cc1CC2N1CCN(CCC2OCCO2)CC1 (stereo unspecified) | 8 | 38 | 6 | 16 | 5 | x | 8 | -2
Cc1ccc(Cn2nc(C)cc2C(=O)Nc2ccc(Cl)cc2)cc1 | -4 | 44 | 56* | -19 | 9 | -4 | 28 | -14 | OX1R HTRF conf=62*;CHO-K1 HTRF cnt=11
O=C(O)/C=C/c1cn(-c2ccccc2)nc1-c1cc2ccccc2o1 | 18 | 9 | 27 | -1 | 2 | -7 | x | x
Cc1ccc(NC(=O)COc2cccc(Oc3ccccc3)c2)cc1S(=O)(=O)N1CCOCC1 | 40 | 45* | 30* | -5 | 11 | x | 32* | -8 | OX1R HTRF conf=18;CHO-K1 HTRF cnt=0
Cc1cc(C)c2c(N)c(C(=O)N/N=C/c3cccs3)sc2n1 | -24 | 53* | 85* | 1 | 1 | -7 | -2 | -10 | OX1R HTRF conf=95*;CHO-K1 HTRF cnt=7
C=C(C)C(COc1c2occc2cc2ccc(=O)oc12)OC(C)(C)C(O)COc1c2occc2cc2ccc(=O)oc12 (stereo unspecified) | 58* | 61* | 84* | -24 | 16 | x | 39* | -5 | OX1R HTRF conf=88*;CHO-K1 HTRF cnt=-1
Cc1ccc(C(C#N)c2ccc(C(=O)c3ccc(F)cc3)cc2)cc1 (stereo unspecified) | 41 | 33 | 43 | 29 | 8 | 2 | 1 | 9
COc1cccc(-c2c(C(=O)N/N=C/c3cccs3)nnn2-c2nonc2N)c1 | x | -22 | 21 | -14 | x | -26 | x | x
C[C@@H]1C=CCCO[C@]12C(=O)N(Cc1ccc(Br)cc1)c1cccc(Br)c12 | 34 | x | x | x | -1 | x | x | x
Nc1nc(-c2ccc([N+](=O)[O-])cc2)cc(=O)[nH]1 | -6 | x | x | x | 0 | x | x | x
O=C(Nc1ccc(OCc2ccccc2)cc1)c1cccs1 | 25 | -13 | 17 | 15 | 7 | 0 | x | x
C[C@@H]1CN([C@@H](C)CO)C(=O)CCCn2cc(nn2)CO[C@H]1CN(C)S(=O)(=O)c1ccccc1F | 10 | x | x | x | -1 | x | x | x
Cc1ccc(S(=O)(=O)N(CCCO)CC(O)CON=C2c3ccccc3-c3ccccc32)cc1 (stereo unspecified) | 25 | 42* | 73* | -6 | 8 | -7 | 26 | -4 | OX1R HTRF conf=76*;CHO-K1 HTRF cnt=4
C=CC[C@H](CC(=O)NCCO)C(=O)NC[C@@H](OC(=O)[C@@H](CC=C)Cc1ccc(F)cc1)c1ccccc1 | 25 | -14 | 9 | -21 | 10 | x | x | x
O=c1oc2ccccc2c(O)c1/C=N/c1ncccn1 | -7 | -6 | 47 | -6 | 2 | x | x | x
Cc1c2ccccc2nc2c(F)c(N(C)C)c(F)c(F)c12 | -3 | 50* | 82* | 5 | 3 | 1 | 71* | 16 | OX1R HTRF conf=93*;CHO-K1 HTRF cnt=12
COC(=O)C1=C(C)NC2=C(C(=O)CCC2)C1c1cn(Cc2ccc(Br)cc2)nc1-c1ccccc1 (stereo unspecified) | 9 | 35 | 75* | -4 | 7 | -2 | 1 | -18 | OX1R HTRF conf=52;CHO-K1 HTRF cnt=-17
O=C(NCCc1ccccc1)C1CCC(CNS(=O)(=O)c2ccccc2)CC1 (stereo unspecified) | 5 | -14 | 4 | 5 | 28 | 21 | x | x
NC(=O)c1ncn([C@@H]2O[C@H](C(=O)N[C@H](Cc3ccccc3)C(=O)N3CCN(CC(=O)Nc4ccccn4)CC3)[C@@H](O)[C@H]2O)n1 | -2 | x | x | x | 1 | x | x | x
SMILES | TAAR1 antagonist | OX1R antag-1 | OX1R antag-2 | CHO parental Ca | TAAR1 ag | GPR7 antagonist | OX1R Fluo8 conf | CHO Ca counter | others
Cc1ccc(C(=O)Nc2ccc(S(=O)(=O)NCc3ccco3)cc2)cc1 | -12 | 7 | 11 | -1 | 7 | 7 | x | x
CC/C(=N/N=C(/CC)c1ccc(O)cc1)c1ccc(O)cc1 | -20 | -6 | 19 | -11 | 3 | x | x | x
CCNC(=S)N(Cc1ccc2c(c1)OCO2)C1CC(=O)N(c2ccc(F)cc2)C1=O (stereo unspecified) | 1 | 57* | 59 | 16 | 32 | 6 | 1 | -4
COc1ccc(OC)c(CCNC(=O)Cn2ccc3cc(S(=O)(=O)N4CCCC4)ccc32)c1 | -10 | 26 | 54* | -6 | 3 | -14 | 22 | -5 | OX1R HTRF conf=63*;CHO-K1 HTRF cnt=3
CCCCc1c(-c2ccccc2OC)ncn1Cc1cccc(F)c1F | 14 | x | x | x | 3 | x | x | x
O=C(/C=C/[C@H]1O[C@@H](n2ccc(=O)[nH]c2=O)[C@H](O)[C@@H]1O)NCc1cccc2ccccc12 | -17 | x | x | x | 1 | x | x | x
NC(=O)CCn1nc(-c2ccc(Cl)cc2)c2ccccc2c1=O | -4 | -21 | 23 | -10 | -1 | -7 | x | x
C=CCN1[C@@H](C)[C@H](c2ccccc2)Oc2cccc(N3CCCC3)c2S1(=O)=O | -37 | x | x | x | 1 | x | x | x
O=C(C(=O)N1CCN(S(=O)(=O)c2cccc3ccccc23)CC1)c1cccc(C(F)(F)F)c1 | 8 | x | x | x | 3 | x | x | x
O=S(=O)(CCOc1ccccc1)c1nc2ccccc2[nH]1 | 6 | 33 | 86* | -17 | 6 | 11 | 15 | -2 | OX1R HTRF conf=54;CHO-K1 HTRF cnt=-1
O=C(C(Cl)Cl)N1CCN(Cc2ccc3c(c2)OCO3)CC1 | 0 | -15 | -9 | 0 | 2 | -15 | x | x
Cc1cccc(OCCSc2nc3ccccc3n2CCC(=O)O)c1 | -2 | 32 | 97* | -3 | 3 | 0 | 35* | 3 | OX1R HTRF conf=83*;CHO-K1 HTRF cnt=5
Fc1ccc2nc(Nc3nc4c(F)cccc4s3)sc2c1 | -8 | 68* | 41 | -13 | 3 | 2 | 51* | 0
